The values that follow come from ChEMBL document CHEMBL1828528, “Acyclic nucleoside thiophosphonates as potent inhibitors of HIV and HBV replication” (Eur J Med Chem, 2011).

The test system of series [1] is Human immunodeficiency virus 1. The series can be described thus: Ratio EC50 for PMEA to compound for HIV1 clade B isolate 2056 infected in human H9 cells assessed as inhibition of viral replication. The series is classed as functional. A digest of the protocol: (§1)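 Ratio computed as EC50 of PMEA divided by EC50 of the test compound, both measured against the same clinical isolate in H9 cells.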

Another series has as its system Feline coronavirus. The series can be described thus: Antiviral activity against Feline coronavirus infected in CrFK cells assessed as inhibition of virus-induced cytopathic effect up to 200 uM measured on day 3 post infection by microscopic analysis. The series is classed as functional, organism-based. A digest of the protocol: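 Confluent CrFK cells inoculated with 100 CCID50 of virus. Compounds up to 200 μM added after 1–2 h adsorption. Cytopathic effect recorded microscopically at day 3 relative to untreated controls.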

The subject of series [2] is Human immunodeficiency virus 1. The series can be described thus: Antiviral activity against HIV1 clade B isolate 1722 infected in human H9 cells assessed as inhibition of viral replication. Type of series: functional, organism-based. Conditions: Human immunodeficiency virus 1, clade B isolate 1722, H9. A digest of the protocol:
(§2)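 H9 cells infected with HIV-1 clinical isolates of clades A, B, C, D, A/E, F and G, in the presence of graded compound concentrations. EC50 is the concentration reducing viral replication by 50%.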

For a further series, the system named is Sindbis virus. The series can be described thus: Antiviral activity against Sindbis virus infected in african green monkey Vero cells assessed as inhibition of virus-induced cytopathic effect up to 200 uM measured on day 3 post infection by microscopic analysis. The series is classed as functional, organism-based. The method, boiled down:
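Confluent Vero cell monolayers inoculated with 100 CCID50 of virus. Compound added after 1–2 h adsorption, tested up to 200 μM. Microscopic CPE scoring on day 3 post infection versus untreated controls.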
For orientation: Protection from cytopathic effect is a common read-out in antiviral testing.

The next series has as its system Vaccinia virus. The series can be described thus: Antiviral activity against Vaccinia virus infected in HEL cells assessed as inhibition of virus-induced cytopathic effect. The series is classed as functional, organism-based. The conditions noted are these: Orthopoxvirus vaccinia. The method, boiled down: (§3)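 Confluent HEL cell monolayers inoculated with 100 CCID50 of virus. Compounds added after a 1–2 h adsorption period. Virus-induced cytopathic effect scored microscopically at 3 days post infection as % of untreated controls. EC50 derived from graphical plots.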

Series [3] has as its system Human immunodeficiency virus 1. The series can be described thus: Ratio EC50 for PMEA to compound for HIV1 clade C isolate 2914 infected in human H9 cells assessed as inhibition of viral replication. The series is classed as functional. A digest of the protocol: as §1
Series [4] has as its system Human immunodeficiency virus 1. The series can be described thus: Antiviral activity against HIV1 clade F isolate 2338 infected in human H9 cells assessed as inhibition of viral replication. The series is classed as functional, organism-based. Conditions: Human immunodeficiency virus 1, clade F isolate 2338, H9. A digest of the protocol: as §2
Series [5] deals with Human alphaherpesvirus 1. The series can be described thus: Antiviral activity against TK-deficient and ACR-resistant Herpes simplex virus type 1 KOS infected in HEL cells assessed as inhibition of virus-induced cytopathic effect. Type of series: functional, organism-based. The conditions noted are these: Human alphaherpesvirus 1, KOS. The method, boiled down: as §3
The test system of series [6] is Human immunodeficiency virus 1. The series can be described thus: Antiviral activity against HIV1 clade A isolate 4113 infected in human H9 cells assessed as inhibition of viral replication. Conditions: Human immunodeficiency virus 1, clade A isolate 4113, H9. Type of series: functional, organism-based. A digest of the protocol:
as §2

The next series relates to CCRF-CEM. The series can be described thus: (§4) Cytotoxicity against human CEM cells. Type of series: cell-based. Conditions: ccrf-cem. A digest of the protocol:
(§5)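 Mock-infected CEM cells cultured alongside the anti-HIV assay with compound dilutions for 4 days at 37 °C. CC50 is the concentration inhibiting CEM cell proliferation by 50%.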

For series [7], the system named is Human immunodeficiency virus 1. The series can be described thus: Ratio EC50 for PMEA to compound for HIV1 clade A isolate 4113 infected in human H9 cells assessed as inhibition of viral replication. Type of series: functional. A digest of the protocol:
as §1

Series [8] relates to Human immunodeficiency virus 1. The series can be described thus: Antiviral activity against 6250 TCID50 wild type HIV1 LAI infected in human H9 cells assessed as reduction in viral replication measured on day 7 post infection by reverse transcriptase activity. The series is classed as functional, organism-based. The conditions noted are these: Human immunodeficiency virus 1, LAI, H9, 168 h. The method, boiled down: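 H9 cells in RPMI-1640/10% FCS given graded compound concentrations, then infected with a high inoculum of 6250 TCID50 HIV-1 LAI. Supernatant reverse transcriptase activity measured on day 7 post infection. EC50 taken as the concentration giving 50% reduction of viral replication.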

Series [9] concerns Human immunodeficiency virus 1. The series can be described thus: Ratio EC50 for PMEA to compound for HIV1 clade G isolate 3187 infected in human H9 cells assessed as inhibition of viral replication. The series is classed as functional.
Series [10] concerns Human alphaherpesvirus 1. The series can be described thus: Antiviral activity against Herpes simplex virus type 1 KOS infected in HEL cells assessed as inhibition of virus-induced cytopathic effect. The series is classed as functional, organism-based. Conditions: Human alphaherpesvirus 1, KOS. A digest of the protocol:
as §3

The subject of series [11] is Human immunodeficiency virus 1. The series can be described thus: Antiviral activity against 100 TCID50 wild type HIV1 LAI infected in human PBMC assessed as reduction in viral replication measured on day 7 post infection by reverse transcriptase activity. Type of series: functional, organism-based. The conditions noted are these: Human immunodeficiency virus 1, LAI, 168 h. The method, boiled down: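 PHA-P-activated PBMC (1.5 × 10^5; donor cells stimulated 3 days with 1 μg/mL PHA-P plus 5 IU/mL IL-2) or H9 cells (5 × 10^5) in RPMI-1640/10% FCS. Cells pre-treated 30 min with graded compound concentrations, then infected with HIV-1 LAI (100 or 125 TCID50). Supernatant RT activity read on day 7. EC50 from quadratic fit of % inhibition; triplicates, PBMC repeated with a second donor.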

A further series deals with Human alphaherpesvirus 2. The series can be described thus: Antiviral activity against Herpes simplex virus type 2 G infected in HEL cells assessed as inhibition of virus-induced cytopathic effect. Type of series: functional, organism-based. The conditions noted are these: Human alphaherpesvirus 2, strain G. The method, boiled down:
as §3

The test system of the next series is HeLa. The series can be described thus: Cytotoxicity against human HeLa cells up to 200 uM. Type of series: cell-based. The method, boiled down:
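Uninfected confluent Vero, CrFK, HEL or HeLa cultures incubated with serial compound dilutions (up to 200 μM) for the same period as the antiviral assays. Minimal toxic concentration is the lowest giving microscopically detectable alteration of cell morphology.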

Series [12] can be described thus: Half life of the compound in complete culture medium by HPLC analysis. The series is classed as physicochemical. The method, boiled down:
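Compound diluted to 0.1 mM final in RPMI-1640 with 10% heat-inactivated FCS and incubated at 37 °C up to 24 h. Timed aliquots frozen at −80 °C, then analysed by reverse-phase HPLC with on-line filtration: C18 column, triethylammonium bicarbonate pH 7.5/acetonitrile gradient, detection at 260 nm. Half-life calculated.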

The test system of series [13] is Human immunodeficiency virus 1. The series can be described thus: Ratio EC50 for PMEA to compound for HIV1 clade F isolate 2338 infected in human H9 cells assessed as inhibition of viral replication. The series is classed as functional. The method, boiled down: as §1
Series [14] has as its system Human immunodeficiency virus 1. The series can be described thus: Ratio EC50 for PMPA to compound for HIV1 clade A/E isolate 2165 infected in human H9 cells assessed as inhibition of viral replication. Type of series: functional.
Series [15] has as its system Human immunodeficiency virus 1. The series can be described thus: Ratio EC50 for PMPA to compound for HIV1 clade D isolate 1649 infected in human H9 cells assessed as inhibition of viral replication. Type of series: functional.
Series [16] relates to Human immunodeficiency virus 1. The series can be described thus: Ratio EC50 for PMPA to compound for HIV1 clade C isolate 2914 infected in human H9 cells assessed as inhibition of viral replication. The series is classed as functional.
Series [17] can be described thus: Stability of compound in complete culture medium assessed as compound degradation into 9-(2-Phosphonomethoxypropyl)-adenine after 24 hrs by HPLC analysis. Type of series: physicochemical. A digest of the protocol:
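Compound diluted to 0.1 mM final in one of two media and incubated at 37 °C: RPMI-1640 with 10% heat-inactivated FCS, or CEM-SS cell extract (soluble proteins 3 mg/mL in 10 mM Tris-HCl pH 7.4, 140 mM KCl). Aliquots were taken over time, frozen at −80 °C, then run on C18 reverse-phase HPLC with on-line filtration, TEAB/acetonitrile gradient and 260 nm detection. Degradation products were identified by co-injection.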

Series [18] is described as follows: as §4. Conditions: CCRF-CEM (CEM) cells. Type of series: cell-based, CCRF-CEM. A digest of the protocol: as §5
Series [19] has as its system Human immunodeficiency virus 1. The series can be described thus: Ratio EC50 for PMPA to compound for HIV1 clade F isolate 2338 infected in human H9 cells assessed as inhibition of viral replication. Type of series: functional.
Series [20] concerns Human immunodeficiency virus 1. The series can be described thus: Ratio EC50 for PMPA to compound for HIV1 clade B isolate 1722 infected in human H9 cells assessed as inhibition of viral replication. Type of series: functional.

pEC50: −log10 of the molar value. The source made the active and inactive calls.

For `Nc1ncnc2c1ncn2CCOCP(=O)([O-])[S-].[Na+].[Na+]` (centres undefined), the “Ratio EC50” value in series [1] was found to be 0.29; in series [3], 2.96; in [7], 10.8; in [9] it was 0.25; in [13], 0.86. Further, the inhibition result in the series with Feline coronavirus and in the series on Sindbis virus was “inactive” each time. The negative logarithm of the EC50 (pEC50) is 5.55 in series [2]; 4.08 in the series with Vaccinia virus; 6.66 in [4]; 4.62 in the series with Human alphaherpesvirus 1 [5]; 5.79 in series [6]; 4.77 in series [8]. The pEC50 in the series with Human alphaherpesvirus 1 [10] was 4.40; in [11], 4.85; in the series on Human alphaherpesvirus 2, 4.62. The compound further came in with a half-maximal cytotoxic concentration (CC50) in the series with CCRF-CEM of 233 µM. Further, the Activity result in the series with HeLa is reported as “Non-toxic”. The half-life in [12] was above 24 h.

As for `C[C@H](Cn1cnc2c(N)ncnc21)OCP(=O)([O-])[S-].[Na+].[Na+]` (some centres undefined), the inhibition entry in the series with Feline coronavirus and in the series on Sindbis virus was “inactive” in each case. In addition, the “Ratio EC50” value in [14] amounted to 1.5; in series [15] it was 0.14; in [16], 0.89; in [19], 0.2; in [20], 1.35. Further, the pEC50 is 6.29 in series [2]; 4.10 in the series with Vaccinia virus; 6.70 in series [4]; 4.10 in the series with Human alphaherpesvirus 1 [5]; 5.35 in [6]; 5.01 in series [8]. The results for the negative-log EC50 (pEC50) (with Human alphaherpesvirus 1 [10]; in series [11]; in the series with Human alphaherpesvirus 2) were 3.77, 5.38 and 4.32, respectively. Also, the Activity is 77% in [17] and “Non-toxic” in the series on HeLa. Also, the 50% cytotoxic concentration (CC50) in series [18] was above 250 µM. In [12], this compound yielded a half-life above 24 h.

As a reminder, the pEC50 is the EC50 on a negative log10 scale, so that one unit is a factor of ten. For orientation: CC50 means the concentration giving 50% cytotoxicity. By half-life is commonly meant the time needed for the level to fall by half in the phase considered.
